Measured values published in ChEMBL document CHEMBL1150415 (J Med Chem, 2008).
Activity calls are given as the source filed them. The calls are words filed in the database; no cut-off is given here.

What was measured:
Rattus norvegicus [1] = assay: Reduction in synovitis damage in Freund's adjuvant-induced arthritis Lewis rat model at 25 mg/kg, po for 11 days; assay type: functional, organism-based; parameters: dose 25 mg/kg
In short: (§1)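 Arthritis was induced in Lewis rats by intradermal complete Freund's adjuvant at the base of the tail. Oral treatment began on day 8, when mean clinical joint scores were 12, and continued for 11 days. Tarsal joints were taken at necropsy and lesions were scored histologically in blinded fashion.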

Rattus norvegicus [2] = assay: Reduction in synovitis damage in Freund's adjuvant-induced arthritis Lewis rat model at 5 mg/kg, po for 11 days; assay type: functional, organism-based; parameters: dose 5 mg/kg; in short: as §1
Rattus norvegicus [3] = assay: Reduction in cartilage damage in Freund's adjuvant-induced arthritis Lewis rat model at 50 mg/kg, po for 11 days; assay type: functional, organism-based; parameters: dose 50 mg/kg; in short: as §1
Rattus norvegicus [4] = assay: Reduction in cartilage damage in Freund's adjuvant-induced arthritis Lewis rat model at 25 mg/kg, po for 11 days; assay type: functional, organism-based; parameters: dose 25 mg/kg; in short: as §1
Rattus norvegicus [5] = assay: Reduction in cartilage damage in Freund's adjuvant-induced arthritis Lewis rat model at 5 mg/kg, po for 11 days; assay type: functional, organism-based; parameters: dose 5 mg/kg; in short: as §1
Ovis aries [6] = assay: Effect on late asthmatic response in Ascaris Suum antigen-induced reversible airway bronchoconstriction sheep model assessed as reduction in lung resistance at 10 mg/kg, po bid administered 2 hrs before antigen challenge measured 5 to 8 hrs after challenge; assay type: functional; parameters: scale not given: the % may be the effect or the level left
[7] = Ratio of AUC in Sprague-Dawley rat at 25 mg/kg, po to IC50 for TXB2 production in Sprague-Dawley rat whole blood; assay type: functional
Rattus norvegicus [8] = assay: Reduction in synovitis damage in Freund's adjuvant-induced arthritis Lewis rat model at 50 mg/kg, po for 11 days; assay type: functional, organism-based; parameters: dose 50 mg/kg; in short: as §1
[9] = Plasma concentration in adjuvant-induced arthritis Lewis rat model at 25 mg/kg, po after 4 hrs; assay type: ADME, organism-based; parameters: dose 25 mg/kg, route oral
[10] = Inhibition of cytosolic phospholipase A2alpha at 0.020 uM
In short: (§2)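 Isolated enzyme activity on PAPC (1-palmitoyl-2-arachidonoyl-sn-glycero-3-phosphocholine) liposome substrate.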

[11] = target: T1, Cytosolic phospholipase A2 beta (Homo sapiens) (UniProt P0C869); assay: Inhibition of cytosolic phospholipase A2beta at 0.5 uM; in short: as §2
T1 sequence (whole entry): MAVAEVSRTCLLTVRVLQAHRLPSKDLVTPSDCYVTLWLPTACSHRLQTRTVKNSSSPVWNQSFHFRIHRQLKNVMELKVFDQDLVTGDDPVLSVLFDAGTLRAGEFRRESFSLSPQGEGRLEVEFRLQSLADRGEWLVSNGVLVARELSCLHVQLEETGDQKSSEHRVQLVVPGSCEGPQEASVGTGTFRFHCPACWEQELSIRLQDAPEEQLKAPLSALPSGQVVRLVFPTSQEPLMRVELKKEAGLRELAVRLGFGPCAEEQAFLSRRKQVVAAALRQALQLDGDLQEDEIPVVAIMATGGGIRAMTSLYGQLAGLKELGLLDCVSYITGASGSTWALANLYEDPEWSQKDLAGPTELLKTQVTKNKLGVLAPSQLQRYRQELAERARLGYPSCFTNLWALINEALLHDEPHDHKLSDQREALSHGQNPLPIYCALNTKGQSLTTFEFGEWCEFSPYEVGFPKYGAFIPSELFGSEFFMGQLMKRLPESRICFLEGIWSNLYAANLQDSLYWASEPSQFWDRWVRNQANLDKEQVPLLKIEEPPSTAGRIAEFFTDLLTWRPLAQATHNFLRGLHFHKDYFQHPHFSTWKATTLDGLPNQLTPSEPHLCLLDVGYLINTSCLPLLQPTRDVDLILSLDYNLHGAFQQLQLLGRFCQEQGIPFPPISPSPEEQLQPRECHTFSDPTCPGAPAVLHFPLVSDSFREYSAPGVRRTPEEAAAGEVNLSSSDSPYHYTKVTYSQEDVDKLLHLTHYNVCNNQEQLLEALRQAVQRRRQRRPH

[12] = target: T2, Cytosolic phospholipase A2 gamma (Homo sapiens) (UniProt Q9UP65); assay: Inhibition of cytosolic phospholipase A2gamma at 0.5 uM; in short: as §2
T2 sequence (whole entry): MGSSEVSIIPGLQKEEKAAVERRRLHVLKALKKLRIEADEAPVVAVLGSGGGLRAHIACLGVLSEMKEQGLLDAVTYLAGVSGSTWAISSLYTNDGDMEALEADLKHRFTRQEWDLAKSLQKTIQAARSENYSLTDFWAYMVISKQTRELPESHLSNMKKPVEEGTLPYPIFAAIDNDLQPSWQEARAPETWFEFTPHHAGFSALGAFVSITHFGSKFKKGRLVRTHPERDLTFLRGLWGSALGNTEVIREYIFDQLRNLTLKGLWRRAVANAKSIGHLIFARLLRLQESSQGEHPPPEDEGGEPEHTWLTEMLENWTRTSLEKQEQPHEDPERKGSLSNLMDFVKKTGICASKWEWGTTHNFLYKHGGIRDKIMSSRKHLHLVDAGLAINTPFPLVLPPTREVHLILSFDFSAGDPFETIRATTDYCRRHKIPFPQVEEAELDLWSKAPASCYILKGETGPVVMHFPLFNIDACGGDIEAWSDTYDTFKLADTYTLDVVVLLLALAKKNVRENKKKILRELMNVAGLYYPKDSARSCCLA

[13] = Inhibition of cytosolic phospholipase A2alpha
[14] = Inhibition of secreted phospholipase A2 at 0.5 uM
In short: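 Type II secreted PLA2 activity measured with PAPE (1-palmitoyl-2-arachidonoyl-sn-glycero-3-phosphoethanolamine) liposomes as substrate.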

[15] = Oral bioavailability in rat; assay type: ADME, organism-based; conditions: in vivo
Rattus norvegicus [16] = assay: Inhibition of PGE2 production in carrageenan-stimulated rat air pouch model at 5 mg/kg, po after 6 hrs; assay type: functional
In short: (§3)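 Carrageenan was injected into a preformed air pouch 2 h after oral drug. Pouch contents were removed 6 h later and PGE2 was quantified.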

Rattus norvegicus [17] = assay: Inhibition of PGE2 production in carrageenan-stimulated orally dosed rat air pouch model after 6 hrs; assay type: functional; conditions: po; in short: as §3
Rattus norvegicus [18] = assay: Inhibition of carrageenan-induced paw edema in Sprague-Dawley rat administered 2 hrs before carrageenan challenge at 25 mg/kg, po; assay type: functional
Rattus norvegicus [19] = assay: Inhibition of carrageenan-induced paw edema in po dosed Sprague-Dawley rat administered 2 hrs before carrageenan challenge; assay type: functional
[20] = Inhibition of cytosolic phospholipase A2alpha by GLU micelle assay
In short: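 Micellar assay with 7-hydroxycoumarinyl-γ-linolenate (GLU) substrate, presenting inhibitor and substrate to the enzyme in high-lipid micelles. Each run gives the mean of duplicate assays, and values come from at least two runs.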

[21] = Plasma clearance in Sprague-Dawley rat at 2 mg/kg, iv; assay type: ADME, organism-based; parameters: dose 2 mg/kg, route intravenous
MC9 [22] = assay: Inhibition of LTB4 production in mouse MC9 cells; assay type: functional, cell-based
MC9 [23] = assay: Inhibition of PGF2alpha production in mouse MC9 cells; assay type: functional, cell-based
MC9 [24] = assay: Inhibition of PGF2apha production in arachidonic acid-stimulated mouse MC9 cells; assay type: functional, cell-based
Blood [25] = assay: Inhibition of TXB2 production in human whole blood at 0.039 uM; assay type: functional
In short: (§4)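 Human whole blood stimulated with calcium ionophore A23187 at 30 µM. Several arachidonic acid metabolites (LTB4, PGE2, PGF2α, TXB2) and PAF production were quantified.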

Blood [26] = assay: Inhibition of LTB4 production in human whole blood at 0.039 uM; assay type: functional; in short: as §4
Blood [27] = assay: Inhibition of PGE2 production in human whole blood at 0.039 uM; assay type: functional; in short: as §4
Blood [28] = assay: Inhibition of PGF2alpha production in human whole blood at 0.039 uM; assay type: functional; in short: as §4
Blood [29] = assay: Inhibition of PAF production in human whole blood at 0.039 uM; assay type: functional; in short: as §4
[30] = Plasma concentration in collagen-induced arthritis mouse model at 100 mg/kg, po twice daily after 3 hrs; assay type: ADME, organism-based; parameters: dose 100 mg/kg, route oral
Mus musculus = assay: Plasma concentration in collagen-induced arthritis mouse model at 100 mg/kg, po twice daily after 12 to 14 hrs; assay type: ADME, organism-based; parameters: dose 100 mg/kg, route oral; conditions: in vivo
[31] = Plasma concentration in adjuvant-induced arthritis Lewis rat model at 50 mg/kg, po after 4 hrs; assay type: ADME, organism-based; parameters: dose 50 mg/kg, route oral
[32] = Plasma concentration in adjuvant-induced arthritis Lewis rat model at 5 mg/kg, po after 4 hrs; assay type: ADME, organism-based; parameters: dose 5 mg/kg, route oral
[33] = Plasma concentration in adjuvant-induced arthritis Lewis rat model at 50 mg/kg, po after 16 hrs; assay type: ADME, organism-based; parameters: dose 50 mg/kg, route oral
[34] = Plasma concentration in adjuvant-induced arthritis Lewis rat model at 25 mg/kg, po after 16 hrs; assay type: ADME, organism-based; parameters: dose 25 mg/kg, route oral
[35] = Plasma concentration in adjuvant-induced arthritis Lewis rat model at 5 mg/kg, po after 16 hrs; assay type: ADME, organism-based; parameters: dose 5 mg/kg, route oral
[36] = system: Prostaglandin G/H synthase 2, cyclooxygenase-2; assay: Inhibition of COX2 in microsomes at 100 uM
[37] = system: Prostaglandin G/H synthase 1, cyclooxygenase-1; assay: Inhibition of COX1 in microsomes at 100 uM
Ovis aries [38] = assay: Inhibition of acute hyperresponsiveness in Ascaris Suum antigen-induced reversible airway bronchoconstriction sheep model assessed as reduction in lung resistance at 10 mg/kg, po bid administered and measured after 16 hrs
Blood [39] = assay: Inhibition of TXB2 production in human whole blood at 0.15 uM; assay type: functional; in short: as §4
Blood [40] = assay: Inhibition of LTB4 production in human whole blood at 0.15 uM; assay type: functional; in short: as §4
Blood [41] = assay: Inhibition of PGE2 production in human whole blood at 0.15 uM; assay type: functional; in short: as §4
Blood [42] = assay: Inhibition of PGF2alpha production in human whole blood at 0.15 uM; assay type: functional; in short: as §4
Blood [43] = assay: Inhibition of PAF production in human whole blood at 0.15 uM; assay type: functional; in short: as §4
[44] = target: Prostaglandin G/H synthase 2, cyclooxygenase-2 (Homo sapiens) (UniProt P35354); assay: Inhibition of COX2-dependent PGE2 production in IL1B stimulated human A549 cells at 0.040 uM
Prostaglandin G/H synthase 2, cyclooxygenase-2 (Homo sapiens), sequence (P35354 whole entry, looked up): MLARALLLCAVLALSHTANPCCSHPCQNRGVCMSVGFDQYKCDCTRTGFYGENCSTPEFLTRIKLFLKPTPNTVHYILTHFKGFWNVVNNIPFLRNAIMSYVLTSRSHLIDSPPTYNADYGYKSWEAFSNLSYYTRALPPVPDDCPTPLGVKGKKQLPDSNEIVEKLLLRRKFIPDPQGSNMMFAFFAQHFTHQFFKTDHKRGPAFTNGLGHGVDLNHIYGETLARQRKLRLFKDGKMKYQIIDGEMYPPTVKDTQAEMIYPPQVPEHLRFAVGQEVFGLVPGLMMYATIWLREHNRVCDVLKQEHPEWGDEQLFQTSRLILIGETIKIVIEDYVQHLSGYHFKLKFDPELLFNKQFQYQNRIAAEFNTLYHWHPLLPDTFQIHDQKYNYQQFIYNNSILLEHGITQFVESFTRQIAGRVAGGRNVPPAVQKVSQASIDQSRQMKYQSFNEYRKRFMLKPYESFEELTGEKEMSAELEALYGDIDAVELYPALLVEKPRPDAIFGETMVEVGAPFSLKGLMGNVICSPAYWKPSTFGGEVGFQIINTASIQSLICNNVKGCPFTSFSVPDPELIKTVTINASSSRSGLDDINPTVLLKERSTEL

[45] = target: Prostaglandin G/H synthase 2, cyclooxygenase-2 (Homo sapiens) (UniProt P35354); assay: Inhibition of COX2-dependent PGE2 production in IL1B stimulated human A549 cells at 1 uM in presence of arachidonic acid

concentration at 4 h [9]	inhibition [10]	Activity [11]	Activity [12]	IC50 [13]	Activity [14]	bioavailability [15]	IC50 [20]	IC50 (MC9 [22])	IC50 (MC9 [23])	IC50 (MC9 [24])	Structure (SMILES)	Activity (Rattus norvegicus [1])	Activity (Rattus norvegicus [2])	Activity (Rattus norvegicus [3])	Activity (Rattus norvegicus [4])	Activity (Rattus norvegicus [5])	Activity (Ovis aries [6])	Activity (Rattus norvegicus [8])	ED50 (Rattus norvegicus [17])	ED50 (Rattus norvegicus [19])	further results
698 ng/mL	> 90%	inactive	inactive	< 10 nM	inactive	4%	10 nM	12 nM	6 nM	> 1000 nM	Cc1cccc(C)c1CS(=O)(=O)NCCc1c(CCCc2ccc(C(=O)O)cc2)c2cc(Cl)ccc2n1C(c1ccccc1)c1ccccc1	Active	Active	Active	Active	Active	85%	Active	3.5 mg/kg	8 mg/kg	Ratio [7]: 160 h; inhibition in vivo at 5 mg/kg (Rattus norvegicus [16]): > 50%; inhibition in vivo at 25 mg/kg (Rattus norvegicus [18]): 34%; clearance [21]: 3 mL/min/kg; inhibition at 0.039 µM (Blood [25]): 72%; inhibition at 0.039 µM (Blood [26]): 78%; inhibition at 0.039 µM (Blood [27]): 79%; inhibition at 0.039 µM (Blood [28]): 72%; inhibition at 0.039 µM (Blood [29]): 57%; concentration at 3 h [30]: 923 ng/mL; Cp (Mus musculus): 118 ng/mL; concentration at 4 h [31]: 1140 ng/mL; concentration at 4 h [32]: 69 ng/mL; concentration at 16 h [33]: 110 ng/mL; concentration at 16 h [34]: 73 ng/mL; concentration at 16 h [35]: 26 ng/mL; Activity [36]: inactive; Activity [37]: inactive; Activity (Ovis aries [38]): Active
1130 ng/mL	> 90%	inactive	inactive	< 10 nM	inactive	6%	40 nM	20 nM	20 nM	900 nM	O=C(O)c1ccc(CCCc2c(CCNS(=O)(=O)Cc3ccc(Cl)c(Cl)c3)n(C(c3ccccc3)c3ccccc3)c3ccc(Cl)cc23)cc1 [EFIPLADIB]	Active	Active	Active	Active	Active	50%	Active	6 mg/kg	35 mg/kg	inhibition at 0.15 µM (Blood [39]): 57%; inhibition at 0.15 µM (Blood [40]): 64%; inhibition at 0.15 µM (Blood [41]): 78%; inhibition at 0.15 µM (Blood [42]): 66%; inhibition at 0.15 µM (Blood [43]): 50%; concentration at 3 h [30]: 7200 ng/mL; Cp (Mus musculus): 2315 ng/mL; concentration at 4 h [31]: 3600 ng/mL; concentration at 4 h [32]: 147 ng/mL; concentration at 16 h [33]: 692 ng/mL; concentration at 16 h [34]: 166 ng/mL; concentration at 16 h [35]: 34 ng/mL; inhibition [44]: > 95%; Activity [45]: inactive; Activity (Ovis aries [38]): Active
